From ChEMBL document CHEMBL3580600, “Design, Synthesis, and Evaluation of 4- and 5-Substituted o-(Octanesulfonamido)benzoic Acids as Inhibitors of Glycerol-3-Phosphate Acyltransferase” (Medchemcomm, 2014)
pIC50: −log10 of the molar value.

Target: T1, Glycerol-3-phosphate acyltransferase 1, mitochondrial (Mus musculus, UniProt Q61586)
T1 sequence (Q61586 whole entry): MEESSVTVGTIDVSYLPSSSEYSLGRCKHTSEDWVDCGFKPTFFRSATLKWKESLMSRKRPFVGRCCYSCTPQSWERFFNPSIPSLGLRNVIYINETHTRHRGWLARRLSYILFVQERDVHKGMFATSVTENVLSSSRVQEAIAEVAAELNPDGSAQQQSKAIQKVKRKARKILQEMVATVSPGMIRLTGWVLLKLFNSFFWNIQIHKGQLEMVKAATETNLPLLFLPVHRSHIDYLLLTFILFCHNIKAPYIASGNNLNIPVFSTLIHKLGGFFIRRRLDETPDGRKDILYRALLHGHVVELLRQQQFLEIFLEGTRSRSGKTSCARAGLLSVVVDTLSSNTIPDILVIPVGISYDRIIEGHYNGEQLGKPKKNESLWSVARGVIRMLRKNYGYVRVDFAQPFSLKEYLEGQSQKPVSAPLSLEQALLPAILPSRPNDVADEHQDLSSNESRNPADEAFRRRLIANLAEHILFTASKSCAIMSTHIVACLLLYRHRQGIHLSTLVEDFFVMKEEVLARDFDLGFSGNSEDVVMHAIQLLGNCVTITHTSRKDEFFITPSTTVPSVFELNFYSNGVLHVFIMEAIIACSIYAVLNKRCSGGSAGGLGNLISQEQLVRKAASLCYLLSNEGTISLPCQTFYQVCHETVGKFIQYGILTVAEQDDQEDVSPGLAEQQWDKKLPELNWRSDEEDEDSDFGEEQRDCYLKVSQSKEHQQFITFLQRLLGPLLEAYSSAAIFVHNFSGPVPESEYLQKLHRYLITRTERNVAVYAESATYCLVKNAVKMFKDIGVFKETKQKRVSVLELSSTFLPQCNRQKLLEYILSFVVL
Assay: Inhibition of GPAT in BALB/c mouse mitochondria using 14C-labeled glycerol-3-phosphate and palmitoyl-CoA incubated for 10 mins by scintillation counting method
Summary of the method: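 Mitochondria isolated from freshly harvested BALB/c mouse liver by differential centrifugation (1000 × g, then 3500 × g, twice) and resuspended in HEPES pH 7.4 storage buffer. Reaction in 75 mM Tris/HCl pH 7.4, 4 mM MgCl₂, 2 mg/mL BSA, 14C-glycerol-3-phosphate (7.6 mCi/mmol), 50 μM palmitoyl-CoA. Inhibitor 0–40 μg/mL in DMSO. Triplicates. IC50 taken relative to DMSO vehicle control activity.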

pIC50 | SMILES
4.42 | CCCCCCCCS(=O)(=O)Nc1cc(/C=C/c2ccccc2)ccc1C(=O)O
4.71 | CCCCCCCCS(=O)(=O)Nc1ccc(-c2ccc(OC)cc2)cc1C(=O)O
4.88 | CCCCCCCCS(=O)(=O)Nc1cc(-c2ccc(OC)cc2)ccc1C(=O)O
4.43 | CCCCCCCCS(=O)(=O)Nc1cc(CCc2ccccc2)ccc1C(=O)O
4.33 | CCCCCCCCS(=O)(=O)Nc1cc(-c2ccccc2F)ccc1C(=O)O
5.05 | CCCCCCCCS(=O)(=O)Nc1ccc(-c2cccc(Cl)c2)cc1C(=O)O
4.35 | CCCCCCCCS(=O)(=O)Nc1ccc(C(=O)c2ccc(OC)cc2)cc1C(=O)O
4.87 | CCCCCCCCS(=O)(=O)Nc1cc(-c2ccc(-c3ccccc3)cc2)ccc1C(=O)O
4.49 | CCCCCCCCS(=O)(=O)Nc1cc(-c2cccc(F)c2)ccc1C(=O)O
4.43 | CCCCCCCCS(=O)(=O)Nc1ccc(/C=C/c2ccc(OC)cc2)cc1C(=O)O
4.43 | CCCCCCCCS(=O)(=O)Nc1ccc(CCc2ccccc2)cc1C(=O)O
4.33 | CCCCCCCCS(=O)(=O)Nc1ccc(-c2ccc(O)cc2)cc1C(=O)O
4.86 | CCCCCCCCS(=O)(=O)Nc1cc(-c2cccc(Cl)c2)ccc1C(=O)O
5.05 | CCCCCCCCS(=O)(=O)Nc1ccc(-c2ccc(CCCC)cc2)cc1C(=O)O
4.42 | CCCCCCCCS(=O)(=O)Nc1ccc(-c2cccc(F)c2)cc1C(=O)O
4.80 | CCCCCCCCS(=O)(=O)Nc1cc(-c2ccc(CCCC)cc2)ccc1C(=O)O
4.41 | CCCCCCCCS(=O)(=O)Nc1cc(/C=C/c2ccc(OC)cc2)ccc1C(=O)O
5.04 | CCCCCCCCS(=O)(=O)Nc1ccc(-c2ccc(Cl)cc2)cc1C(=O)O

pIC50 | SMILES
5.07 | CCCCCCCCS(=O)(=O)Nc1cc(C(=O)c2ccc(-c3ccccc3)cc2)ccc1C(=O)O
4.37 | CCCCCCCCS(=O)(=O)Nc1cc(CCc2ccc(OC)cc2)ccc1C(=O)O
4.79 | CCCCCCCCS(=O)(=O)Nc1cc(-c2ccccc2OC)ccc1C(=O)O
5.00 | CCCCCCCCS(=O)(=O)Nc1ccc(-c2ccccc2-c2ccccc2)cc1C(=O)O
4.89 | CCCCCCCCS(=O)(=O)Nc1ccc(C(=O)c2ccc(-c3ccccc3)cc2)cc1C(=O)O
4.46 | CCCCCCCCS(=O)(=O)Nc1ccc(-c2ccccc2F)cc1C(=O)O
4.57 | CCCCCCCCS(=O)(=O)Nc1cc(-c2ccccc2Cl)ccc1C(=O)O
4.58 | CCCCCCCCS(=O)(=O)Nc1ccc(CCc2ccc(OC)cc2)cc1C(=O)O
4.77 | CCCCCCCCS(=O)(=O)Nc1cc(-c2ccccc2-c2ccccc2)ccc1C(=O)O
4.50 | CCCCCCCCS(=O)(=O)Nc1ccc(C(=O)c2ccc(CCCC)cc2)cc1C(=O)O
4.74 | CCCCCCCCS(=O)(=O)Nc1cc(-c2ccc(Cl)cc2)ccc1C(=O)O
4.21 | CCCCCCCCS(=O)(=O)Nc1ccc(-c2ccccc2O)cc1C(=O)O
4.80 | CCCCCCCCS(=O)(=O)Nc1cc(C(=O)c2ccc(CCCC)cc2)ccc1C(=O)O
4.79 | CCCCCCCCS(=O)(=O)Nc1ccc(/C=C/c2ccccc2)cc1C(=O)O
4.19 | CCCCCCCCS(=O)(=O)Nc1cc(-c2ccc(O)cc2)ccc1C(=O)O
4.23 | CCCCCCCCS(=O)(=O)Nc1ccc(C(=O)c2ccccc2OC)cc1C(=O)O
4.56 | CCCCCCCCS(=O)(=O)Nc1ccc(-c2ccccc2OC)cc1C(=O)O
4.54 | CCCCCCCCS(=O)(=O)Nc1ccc(-c2ccc(-c3ccccc3)cc2)cc1C(=O)O
